Assay outcomes deposited in PubChem BioAssay by The Scripps Research Institute Molecular Screening Center.
rCAG RNA binder: molecules binding r(CAG) RNA repeats. 370,000 compounds, 1.3% hits. r(CAG) RNA repeat, TO-PRO-1 dye displacement fluorescence. inhibition, % at 3 µM. AID 651821;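 active means inhibition above the plate cutoff, the mean of all test compounds on that plate plus 3 SD, cut at about 35% in these data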;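 further: higher means more dye released from RNA so lower well fluorescence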
DAGLB inh: diacylglycerol lipase beta (human) inhibition | Q8NCG7 | HEK293T DAGLB membrane lysate, EnzChek fluorogenic substrate | inhibition, % at 5.17 µM | 340,000 compounds, 0.059% hits; in the data active means inhibition above about 34%
PRMT1 FP inh: inhibitors of human PRMT1 | recombinant PRMT1, activity-based probe fluorescence polarization | inhibition, % at 2.79 µM | 370,000 compounds, 1.3% hits | AID 652257;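 active means inhibition above about 21% made by adding two undisclosed values, limit read from the data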
Target sequence (Q99873 whole entry, looked up): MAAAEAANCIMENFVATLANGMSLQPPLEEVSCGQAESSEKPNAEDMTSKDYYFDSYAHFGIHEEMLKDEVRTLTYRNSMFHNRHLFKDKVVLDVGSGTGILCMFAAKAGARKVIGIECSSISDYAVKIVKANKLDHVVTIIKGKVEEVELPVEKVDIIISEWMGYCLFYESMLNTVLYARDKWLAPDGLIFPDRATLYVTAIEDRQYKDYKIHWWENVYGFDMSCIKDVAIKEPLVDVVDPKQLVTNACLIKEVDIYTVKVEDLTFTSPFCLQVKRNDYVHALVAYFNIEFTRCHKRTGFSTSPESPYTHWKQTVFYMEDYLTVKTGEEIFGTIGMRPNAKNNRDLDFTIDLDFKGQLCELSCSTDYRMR
LEDGF integ inh: blocks HIV-1 LEDGF/p75-dependent DNA integration; TR-FRET IN-LEDGF/p75 DNA integration, Eu/Cy5; inhibition, % at 3.7 µM; 370,000 compounds, 0.64% hits; AID 743269;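 active means inhibition above the screen-wide mean plus 3 SD, cut at about 13% in these data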;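 further: signal is the Cy5 over europium emission ratio at 671 and 618 nm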
ABHD4 inh: inhibitors of mouse ABHD4; purified mABHD4, FP-Rh probe fluorescence polarization; inhibition, % at 8.92 µM; AID 720543; 370,000 compounds, 0.54% hits;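 active means inhibition exceeding the mean over every tested compound plus 3 SD, cut at about 30% in these data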
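assay system = mABHD4 protein | compound dosing = single nominal dose of 8.92 µM, 0.89% DMSO final | read-out basis = percent inhibition of probe binding, normalized to plate controls | schedule = Enzyme–compound pre-incubation 45 min, then probe 60 min, both 25 °C | detection = fluorescence polarization, excitation 525 nm, emission 598 nm, BODIPY TMR filters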
HTRA1 inh: blocks human HTRA1 serine peptidase; recombinant HTRA1, FP-rhodamine activity-based probe, fluorescence polarization; Q92743; 340,000 compounds, 0.5% hits; inhibition, % at 5.96 µM; AID 504803; in the data active means inhibition above about 36%
PRMT1 confirm: confirmation of human PRMT1 inhibitors; shares compounds with PRMT1 FP inh; recombinant His-PRMT1, activity-based probe fluorescence polarization; inhibition, % at 2.79 µM; 3,300 compounds, 42% hits; AID 687036;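 active means mean inhibition across replicates above the hit cutoff derived for the earlier primary screen, cut at about 22% in these data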
A number is an active result; - = inactive; . = no result shown. Most compounds without a hit are left out; they make up all but 3.2% or so of the library.

SMILES	rCAG RNA binder	DAGLB inh	PRMT1 FP inh	LEDGF integ inh	ABHD4 inh	HTRA1 inh	PRMT1 confirm
CN1CCN(C(=S)c2ccc(N(C)C)cc2)CC1	-	-	43	-	-	-	43
CC(=O)c1cnc(N(C)C)s1	-	-	-	-	-	-	.
O=C(O)c1ccc(CN2C(=O)CSC2=S)cc1	-	-	28.7	-	-	-	-
Oc1ccc2ccccc2c1N=Nc1ccccc1F	-	-	-	-	-	-	.
CCNc1nc(NC(C)(C)C)nc(N2CCCC2)n1	-	-	31.7	-	-	-	-
Cc1cc(C)nc(N2N=C(C(C)(C)C)CC2=O)n1	-	-	41	-	-	-	-
O=C(O)c1cccc(N2C(=O)C=CC2=O)c1	-	-	59.2	-	-	-	84.3
O=C1CCC(C(=O)Nc2cccc(S(=O)(=O)Nc3ccccc3F)c2)=NN1	-	-	31.3	-	-	-	-
NS(=O)(=O)c1ccc(N=C2C(=O)Nc3ccccc32)cc1	-	-	-	-	-	-	.
CCCCc1c(O)nc(SCC(=O)c2ccccc2)[nH]c1=O	-	-	40.0	-	-	-	37.6
COc1ccc([C@H]2[C@H](C(=O)C(C)(C)C)N3N=Cc4ccccc4C3[C@]23N=C(c2ccccc2)OC3=O)cc1 (some centres not stated)	-	-	-	-	-	-	.
CCOC(=O)C1=C(Cc2ccc(C)cc2)C(=O)c2ccccc2C1=O	-	.	92	-	-	.	27
Cc1cc(-c2ccco2)n(-c2ccccc2)n1	-	-	42.8	-	-	-	21.4
Cc1ccc(SCC(=O)N=C2NC(=O)CS2)cc1	-	-	52.2	-	-	-	-
N=c1c2c(-c3ccccc3)c(-c3ccccc3)n(CCc3ccccc3)c2ncn1C1CCC(O)CC1 (configuration not stated)	-	.	-	-	-	.	.
N#Cc1c(N)sc(=S)c2c1CCCC2	-	-	27.9	-	-	-	-
O=C(CN1CCC(NC(=O)c2ccc(F)cc2)CC1)NCc1ccccc1F	-	-	-	-	-	-	.
COc1ccccc1NS(=O)(=O)c1cc(NC(=O)C2CCC2)ccc1N1CCCCC1	-	-	36.1	-	-	-	-
FC(F)c1nc2ccccc2[nH]1	-	-	-	-	-	-	.
Oc1ccc(/C=N/n2c(-c3ccco3)csc2=Nc2cccnc2)c(O)c1	-	-	29.0	-	-	-	-
O=C(O)CN1C(=O)C2C3CC(C2C1=O)C1C(c2ccccc2)c2sc(=O)[nH]c2SC31 (configuration not stated)	-	-	28.9	-	-	-	28.6
CCC1(CC)Cc2ccccc2C(CC(=O)N2CCOCC2)=N1	-	-	35.2	-	-	-	30.8
O=C1C=CC(=O)N1c1ccccc1N1C(=O)C=CC1=O	-	-	92.7	-	-	-	89.9
CCOC(=O)c1c(N)sc(N)c1C(=O)OCC	-	-	30.6	-	-	-	55.8
COc1ccc(NC(=O)CSc2ccc(-c3ccco3)nn2)cc1	-	-	37.1	-	-	-	53.8
SMILES	rCAG RNA binder	DAGLB inh	PRMT1 FP inh	LEDGF integ inh	ABHD4 inh	HTRA1 inh	PRMT1 confirm
CC(=O)NC(C)Cc1cn(Cc2ccccc2)c2ccccc12 (configuration not stated)	-	-	-	-	-	-	.
CCCCn1c(N)c(N(CCOC)C(=O)c2ccc(-c3ccccc3)cc2)c(=O)[nH]c1=O	-	-	-	-	-	-	.
O=C(CSC1=NCCS1)NC(NC(=O)CSC1=NCCS1)c1ccccc1	-	-	26.0	-	-	-	-
COc1ccc(NC(=O)Nc2nccs2)cc1	-	-	-	-	-	-	.
O=S(=O)(c1ccc2ccccc2c1)N1CCOCC1	-	-	-	-	-	-	.
COCCCNC(=S)N/N=C/c1ccc(OC)cc1	-	.	29.2	-	-	.	-
O=C(NCC1CCCO1)c1ccc(Cl)c(S(=O)(=O)Nc2ccccc2)c1 (configuration not stated)	-	-	-	-	-	-	.
